Measurements: the RNAGym collection of RNA variant scans (doi:10.1126/science.aae0568)
This sample holds only a part of the variants without activity.

B1: tRNA (parent)
chain: GUUCCGUUGGCGUAAUGGUAACGCGUCUCCCUCCUAAGGAGAAGACUGCGGGUUCGAGUCCCGUACGGAACG

Variants of: B1
Test: yeast fitness relative to wild type (ratio to wild type); higher = fitter; tRNA-Arg(CCU), competitive growth, 37 C, YPD
Summary of the method: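 Variants of the tRNA-Arg(CCU) gene, chemically synthesised with a 3% per-site mutation rate at 69 sites, were placed at the native genomic locus in Saccharomyces cerevisiae. The pooled strains were competed in YPD at 37°C for 24 hours in six parallel replicates. Gene amplicons from the start population and from each end population were read by 100-nucleotide paired-end sequencing. Darwinian fitness relative to wild type came from changes in genotype frequencies; genotypes needed ≥ 100 starting reads, and estimates < 0.5 were set to 0.5.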
For C5U U13C C24G U26C A37G U54G, the yeast fitness was at most 0.5. With G6A A15C A20U C29U the yeast fitness was at most 0.5. G6A A15U C27A A65C A69C gave a yeast fitness of at most 0.5. Variant C5U G68U has a yeast fitness of 0.88. Work on C5U G68A yielded a yeast fitness of 0.969. For C5U G68C, the yeast fitness was 0.842. In the case of C5U G44C C49U U64G G67A, the yeast fitness is reported as 0.51. In the case of C5U U7C C30A A42C A65U A69U, the yeast fitness is reported as at most 0.5. In the case of G6A A20C C61A, the yeast fitness is reported as at most 0.5. For G6A A20C C61U, the yeast fitness was 0.663. For C5U U28A G41A C66U, the yeast fitness was 0.542. C5U G44A G68A showed a yeast fitness of 0.522. In the case of C5U U16G G58C, the yeast fitness is reported as 0.576. With C5U U13A C22U C30A A37G G41C C46G the yeast fitness was at most 0.5. G6A A14U C61A showed a yeast fitness of at most 0.5. For C5U U28C C33G G38A U64G, the yeast fitness was at most 0.5. Variant C5U G51A A57U has a yeast fitness of at most 0.5. C5U G58C C66G showed a yeast fitness of at most 0.5. G6A A20C A45U C46U A57C showed a yeast fitness of 0.501. C5U U13G C33A A37C G52C gave a yeast fitness of at most 0.5. C5U U19C C34U A70C gave a yeast fitness of at most 0.5. For C5U G51A A65C, the yeast fitness was at most 0.5. G6A A20G A36G C49G C61A showed a yeast fitness of at most 0.5. Work on C5U U8C A43U yielded a yeast fitness of 0.703. Variant C5U G67A has a yeast fitness of 0.923. For C5U G67U, the yeast fitness was 0.735. C5U G67C gave a yeast fitness of 0.913. In the case of C5U U28G A45C C66U, the yeast fitness is reported as 0.599. For C5U U32C G39A, the yeast fitness was 0.584. C5U U59C showed a yeast fitness of 0.946. With C5U U59A the yeast fitness was 0.886. In the case of G6A A14U C29A C49A, the yeast fitness is reported as at most 0.5. Variant C5U U26A G68C has a yeast fitness of 0.663. In the case of C5U U8A C46A, the yeast fitness is reported as at most 0.5. With C5U U28A the yeast fitness was 0.864. In the case of C5U U28C, the yeast fitness is reported as 0.976. Work on C5U U28G yielded a yeast fitness of 0.71. C5U U7C A15U A40U U59A A65U G68A showed a yeast fitness of 0.542. In the case of G6A A15C C33G A36C, the yeast fitness is reported as at most 0.5. C5U U8C A43U C66U showed a yeast fitness of at most 0.5. G6A A21C A43U gave a yeast fitness of 0.528. C5U U13A C62A gave a yeast fitness of 0.546. Variant C5U U19G G67A has a yeast fitness of 0.649. C5U U13C C24G U26C A36C C55G A57U C62U showed a yeast fitness of at most 0.5. For C5U U28G C49A, the yeast fitness was at most 0.5. For C5U U13C U19A A21U C24A U54C U59C C66G, the yeast fitness was at most 0.5. Work on C5U U26A A65U G68U yielded a yeast fitness of 0.548. G6A A20U C49U showed a yeast fitness of 0.542. Work on C5U U8A G18C yielded a yeast fitness of 0.577. For C5U U13A A43G A45G C62G, the yeast fitness was at most 0.5. With G6A A21G A43U A70G the yeast fitness was at most 0.5. Work on C5U U8A A57U yielded a yeast fitness of at most 0.5. In the case of C5U G44C, the yeast fitness is reported as 1.01. G6A A14C A20G A42U G56A G63C showed a yeast fitness of at most 0.5. Work on C5U U28G A42C yielded a yeast fitness of at most 0.5. Work on C5U U8C A36G C60A yielded a yeast fitness of at most 0.5. In the case of C5U U13G C22A C29U C31A U59A C62U, the yeast fitness is reported as at most 0.5. In the case of C5U G52C, the yeast fitness is reported as 0.622. C5U G51C G56C gave a yeast fitness of at most 0.5. For C5U U7A C30A G56C C66G, the yeast fitness was at most 0.5. In the case of C5U U32C A45C, the yeast fitness is reported as 0.733. Work on C5U U8A A70C yielded a yeast fitness of 0.583. In the case of C5U G44C G63C, the yeast fitness is reported as 0.686. For G6A A15U A20G, the yeast fitness was at most 0.5. C5U U8A A69C gave a yeast fitness of at most 0.5. C5U U19A A40C C49G C55G A69U showed a yeast fitness of at most 0.5. G6A A15G C22A G25A C33U G52C G56C showed a yeast fitness of at most 0.5. In the case of C5U U32A G50A, the yeast fitness is reported as 0.581. C5U U19G C46A C55G showed a yeast fitness of at most 0.5. In the case of C5U U13A C29G C31A C61U, the yeast fitness is reported as at most 0.5. Variant G6A A14U G48A has a yeast fitness of 0.547. C5U U32C C55U showed a yeast fitness of 0.564. C5U U7G A45G A70C gave a yeast fitness of at most 0.5. For C5U U13G A15U, the yeast fitness was at most 0.5. Work on C5U U13G A15C yielded a yeast fitness of 0.509. With C5U U7A C33A A45C the yeast fitness was 0.573. Work on C5U U28A G67A yielded a yeast fitness of 0.545. C5U U59G C61G gave a yeast fitness of 0.606. Work on G6A A15C A36C A42U C55G C61U yielded a yeast fitness of at most 0.5. C5U G56A A65G C66U gave a yeast fitness of 0.671. In the case of C5U U35C A45C, the yeast fitness is reported as 0.743. With G6A A14G A15G A20C U64A G67A the yeast fitness was at most 0.5. C5U U19G G23A gave a yeast fitness of at most 0.5. For C5U U54A A69U, the yeast fitness was at most 0.5. With C5U G48U A70C the yeast fitness was 0.707. C5U U28C C29G C49U gave a yeast fitness of at most 0.5. Variant G6A A15C C29A C66U has a yeast fitness of at most 0.5. Variant C5U U26A C60G A70G has a yeast fitness of at most 0.5. C5U U16G A65C gave a yeast fitness of 0.612. G6A A21C C62U showed a yeast fitness of at most 0.5. In the case of C5U U13A G18C C30G A37U C46U, the yeast fitness is reported as at most 0.5. C5U G48A G50A C55U A65C gave a yeast fitness of at most 0.5. In the case of C5U U7A A20C G68C, the yeast fitness is reported as at most 0.5. G6A A15C G51A A57U G68A gave a yeast fitness of at most 0.5. Work on G6A A21C U47A A70G yielded a yeast fitness of at most 0.5. With G6A A21G A37C A57C the yeast fitness was at most 0.5. Variant C5U U7A C33U A42C U64C A70G has a yeast fitness of at most 0.5. For C5U G51C U53C, the yeast fitness was at most 0.5. In the case of C5U U16A G38A A42G, the yeast fitness is reported as at most 0.5. For G6A A20C C49G G50C, the yeast fitness was at most 0.5. For C5U U26A U59C, the yeast fitness was 0.722. G6A A14C A37U U54A gave a yeast fitness of at most 0.5. With C5U U7C C30G A42C G52A C55U C66U the yeast fitness was at most 0.5. C5U U16G G51C A57C gave a yeast fitness of at most 0.5. Work on C5U G56C A57U yielded a yeast fitness of at most 0.5. Variant C5U U8C A36G A40G C60A has a yeast fitness of at most 0.5. C5U U19C A69G showed a yeast fitness of 0.706. In the case of G6A A21C U47A G58A A65C, the yeast fitness is reported as at most 0.5. C5U U16G U64C gave a yeast fitness of 0.932. For C5U U13C C30U A40G C55A G63C A65C, the yeast fitness was at most 0.5. In the case of C5U G51A, the yeast fitness is reported as 0.798. In the case of C5U U7G C34G G44A U59G G68U, the yeast fitness is reported as at most 0.5. For G6A A15G C30A G67A, the yeast fitness was at most 0.5. For C5U U7A, the yeast fitness was 0.772. In the case of C5U U7C, the yeast fitness is reported as 0.92. Work on C5U U7G yielded a yeast fitness of 0.894. For C5U G50C G51C G56C A69U, the yeast fitness was at most 0.5. With C5U G63A the yeast fitness was 0.828. In the case of C5U G63C, the yeast fitness is reported as 0.664. With C5U G50A the yeast fitness was 0.888. C5U U7C C30G A42C gave a yeast fitness of 0.565. For G6A A15C C27A A37G A43G, the yeast fitness was at most 0.5. In the case of C5U U13C A20U A37C G44C, the yeast fitness is reported as at most 0.5. In the case of G6A A20C A65G, the yeast fitness is reported as 0.672. With G6A A20C A65U the yeast fitness was 0.699. C5U U26C G50C G51C G56C G67A showed a yeast fitness of at most 0.5. C5U G56A showed a yeast fitness of 0.937. C5U G56C gave a yeast fitness of 0.651. Work on C5U U19G C66A yielded a yeast fitness of 0.531. C5U G56A U59G showed a yeast fitness of 0.516. Work on C5U U13C G39C A45G yielded a yeast fitness of at most 0.5. For G6A A14G C22G, the yeast fitness was at most 0.5. With C5U U13G C55U G67C the yeast fitness was at most 0.5. C5U U13G showed a yeast fitness of 1.02. In the case of C5U U7A U26A G39C, the yeast fitness is reported as at most 0.5. Work on C5U U16C A20G C29A yielded a yeast fitness of at most 0.5. Work on C5U U28A U35C U59A yielded a yeast fitness of at most 0.5. G6A A20G C30U C55U showed a yeast fitness of at most 0.5. With G6A A15G C29U the yeast fitness was 0.607. For G6A A15G C29A, the yeast fitness was at most 0.5. In the case of C5U U16G C24U, the yeast fitness is reported as 0.776. With C5U U13A A57U the yeast fitness was 0.573. With C5U U16C C30A C31U the yeast fitness was at most 0.5. Work on C5U U26A A69C yielded a yeast fitness of 0.78. G6A A15C G23U showed a yeast fitness of at most 0.5. C5U U16A C46A showed a yeast fitness of 1.07. For C5U U7A U28A, the yeast fitness was 0.573. Work on G6A A20U C29G C49G G63C yielded a yeast fitness of at most 0.5. G6A A20G C46U gave a yeast fitness of 0.723. Work on C5U U19A yielded a yeast fitness of 0.906. With C5U U19G the yeast fitness was 1. With C5U U47A C49U A69U the yeast fitness was at most 0.5. G6A A15G U19C C22A gave a yeast fitness of at most 0.5. With G6A A15C A20U C61G the yeast fitness was 0.565. Work on C5U U7A G18U U28A yielded a yeast fitness of at most 0.5. G6A A20C C27U gave a yeast fitness of 0.663. Work on C5U U32C A37C C60U G67A yielded a yeast fitness of 0.572. Variant C5U U32A has a yeast fitness of 0.789. C5U U32G showed a yeast fitness of 0.669. C5U U19G A21U C29G C61G showed a yeast fitness of at most 0.5. G6A A14G G17C showed a yeast fitness of at most 0.5. Work on C5U U26A C66U yielded a yeast fitness of 0.792. With G6A A21C C33G A45C G50C the yeast fitness was 0.515. Work on C5U U8A U59G yielded a yeast fitness of at most 0.5. With G6A A14U C55U C61A the yeast fitness was at most 0.5. G6A A20U C62G C66G showed a yeast fitness of at most 0.5. C5U U19A G25C C29A A43U showed a yeast fitness of at most 0.5.
